An excerpt weighted towards active compounds, which were near 2.9% of everything screened.
MEKK2 WT-MEK5 – raises or lowers MEK5 binding to wildtype human MEKK2 PB1 domain; Q9Y2U5; AID 1531; binding response (% of control), % at 10 µM; 1.1% of 290,000 active; bead flow cytometry, Alexa488-MEK5 binding to MEKK2 WT; actives lie on both sides; in the data active = binding response below about 67% or above about 130%
MEKK3 PB1 HTS – raises or lowers MEK5 binding to the human MEKK3 PB1 domain; Q99759; bead-based flow cytometry, Alexa488-MEK5 binding to MEKK3; actives lie on both sides; 0 = blocked by unlabeled MEK5, 100 = vehicle; binding response (% of control), % at 10 µM; 1.4% of 290,000 active; AID 1529;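 active = binding response more than 3 SD above or below the average of its plate-row segment, actives on both sides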;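 also: Alexa488 bead fluorescence after subtracting the streptavidin-only scavenger bead signal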
Apaf-1 inh – inhibitors of human Apaf-1 apoptosome. AID 489030. 0.71% of 330,000 active. inhibition, % at 20 µM. O14727. reconstituted apoptosome caspase-3 activity, DEVD-Rh110 fluorescence; active = inhibition of at least 40% at 20 µM;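 also: plate controls were DMSO wells for no effect and DEVD-CHO caspase inhibitor wells for full effect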
Target sequence (O14727 whole entry, looked up): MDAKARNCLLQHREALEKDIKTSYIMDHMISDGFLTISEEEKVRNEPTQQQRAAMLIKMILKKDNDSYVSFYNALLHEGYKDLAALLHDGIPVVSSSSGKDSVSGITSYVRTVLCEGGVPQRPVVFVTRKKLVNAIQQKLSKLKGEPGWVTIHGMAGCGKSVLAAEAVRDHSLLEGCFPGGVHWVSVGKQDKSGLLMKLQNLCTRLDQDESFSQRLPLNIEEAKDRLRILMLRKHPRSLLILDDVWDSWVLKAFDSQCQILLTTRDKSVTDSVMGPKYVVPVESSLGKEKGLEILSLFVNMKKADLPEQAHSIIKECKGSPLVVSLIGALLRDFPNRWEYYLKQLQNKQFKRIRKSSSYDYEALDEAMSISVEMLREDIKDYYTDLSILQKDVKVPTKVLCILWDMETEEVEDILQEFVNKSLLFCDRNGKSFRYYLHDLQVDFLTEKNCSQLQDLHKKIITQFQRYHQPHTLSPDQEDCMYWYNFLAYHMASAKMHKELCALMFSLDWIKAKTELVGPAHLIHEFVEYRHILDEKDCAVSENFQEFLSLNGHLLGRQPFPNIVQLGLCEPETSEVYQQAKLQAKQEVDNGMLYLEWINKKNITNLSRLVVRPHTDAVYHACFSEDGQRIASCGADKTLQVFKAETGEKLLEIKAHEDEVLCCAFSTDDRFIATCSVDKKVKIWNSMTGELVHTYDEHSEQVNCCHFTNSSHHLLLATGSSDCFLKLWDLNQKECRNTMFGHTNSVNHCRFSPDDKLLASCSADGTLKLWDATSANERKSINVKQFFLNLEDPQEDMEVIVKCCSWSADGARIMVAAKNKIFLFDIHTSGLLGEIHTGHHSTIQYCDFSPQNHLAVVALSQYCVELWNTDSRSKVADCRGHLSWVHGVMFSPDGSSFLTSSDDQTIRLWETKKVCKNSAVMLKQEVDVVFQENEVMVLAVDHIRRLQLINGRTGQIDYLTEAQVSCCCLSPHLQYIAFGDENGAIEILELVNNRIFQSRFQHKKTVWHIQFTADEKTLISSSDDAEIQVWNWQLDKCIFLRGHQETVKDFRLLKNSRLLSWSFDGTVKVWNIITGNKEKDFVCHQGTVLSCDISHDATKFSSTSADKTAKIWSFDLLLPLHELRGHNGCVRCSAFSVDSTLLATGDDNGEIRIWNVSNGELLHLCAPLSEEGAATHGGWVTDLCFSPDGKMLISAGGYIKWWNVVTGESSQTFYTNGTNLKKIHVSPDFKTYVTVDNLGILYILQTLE
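Material: cell-free apoptosome with Apaf-1, procaspase-3 and caspase-9; Buffer or medium: Hepes pH 7.5 with detergent and BSA; Reagent: cytochrome c trigger plus (Z-DEVD)2-Rh110 caspase-3 substrate; Times: compound with Apaf-1, dATP, procaspase-3 30 min, then 50 min reaction, room temperature; Technique: Rh110 fluorescence intensity.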
MEKK2 mut-MEK5 – signal of MEK5 binding to mutant human MEKK2 PB1 domain | bead flow cytometry, Alexa488-MEK5 binding to MEKK2 mutant | percent response, % at 10 µM | 0.35% of 290,000 active | AID 1530; in the data active = percent response above about 24%, passing the limit was not always enough
UBC13 polyUb – blocks human UBC13 polyubiquitin chain formation; P61088; TR-FRET; inhibition, % at 20 µM; 0.47% of 330,000 active; in the data active = inhibition above about 45%, passing the limit was not always enough
Numbers without * were called inactive; ? = inconclusive; . = no result given; [ ] = dose if it differs, or a comment.

SMILES | MEKK2 WT-MEK5 | MEKK3 PB1 HTS | Apaf-1 inh | MEKK2 mut-MEK5 | UBC13 polyUb
N#Cc1c2c(c(-n3cnc4ccccc43)n3c1nc1ccccc13)CCC2 | 85.0 | 73.0 | 44.9* | -13.0 | -0.1
CCn1cc(C(=O)N[C@@H](CCSC)C(=O)NCCN2CCOCC2)c(=O)c2cc3c(cc21)OCO3 | 91.0 | 85.0 | 12.9 | -12.0 | -3.7
Cn1cc(CN2CCCC(C(=O)Nc3cccc(-c4cc5ccccc5[nH]4)c3)C2)cn1 (stereo not given) | 175.0* | 110.0 | 13.1 | 30.0* | 25.5
CNC[C@@H]1Oc2ccc(NC(=O)Nc3cccc4ccccc34)cc2C(=O)N([C@@H](C)CO)C[C@@H]1C | . | . | 57.2* | . | 47.5*
COc1ccc(/C=C2\SC(=S)N(CC(=O)Nc3nnc(C)s3)C2=O)cc1 | 84.0 | 92.0 | -7.6 | -6.0 | -19.8
CN(C)CCN(C(=O)c1ccc(C(=O)c2ccccc2)cc1)c1nc2cc3c(cc2s1)OCO3 | 140.0* | 106.0 | 19.8 | 22.0 | 5.0
CCOc1ccc(-c2nc[nH]c2[N+](=O)[O-])cc1 | 96.0 | 100.0 | -1.4 | -3.0 | 7.4
Oc1oc(-c2cccc3ccccc23)nc1/C=N/c1nccs1 | 104.0 | 130.0* | 11.8 | 1.0 | -25.1
C#CCOCCOCCOCCNc1nc(N2CCN(C(=O)C([C@@H](C)O)n3cc([C@@H](N)CCCCN)nn3)CC2)nc(N2CCN(C(=O)[C@H](CC(N)=O)n3cc(C(N)[C@@H](C)CC)nn3)CC2)n1 (stereo not given in full) | . | . | 0.2 | . | 21.1
CCCCC(CC)CNC(=O)CC1Nc2c3ccccc3nc(=S)n2C1=O (stereo not given) | 106.0 | 103.0 | -12.3 | 4.0 | ?
CC1SC2(NC1=O)C1CC3CC(C1)CC2C3 (stereo not given) | 93.0 | 99.0 | -11.6 | -5.0 | 2.3
CC1CCN(CCCNC(=O)c2cc3c(Cl)nc4ccccc4c3s2)CC1 | 154.0* | 105.0 | 19.3 | 26.0 | 5.7
CCCN(C(=O)c1nc2nc(C)cc(C)n2n1)c1c(N)n(Cc2ccccc2)c(=O)[nH]c1=O | . | . | -3.5 | . | 3.0
CC(C)c1ccc(-c2nc3ccccc3s2)cc1 | -3.0* | 104.0 | -7.0 | 4.0 | -8.4
CN(C)S(=O)(=O)c1cccc(NC(=O)C2Cc3ccccc3CN2C(=O)c2ccco2)c1 (stereo not given) | 94.0 | 101.0 | 8.1 | 1.0 | 1.4
Cc1ccccc1NC(=O)NC1(C(=O)NCc2ccco2)CCCCC1 | 95.0 | 98.0 | -1.4 | -4.0 | 0.4
COc1ccc(C(CNC(=O)c2ccc(S(=O)(=O)Nc3ccc(F)cc3)cc2)N(C)C)cc1 (stereo not given) | 119.0 | 108.0 | 1.2 | 31.0* | 11.0
NS(=O)(=O)c1ccc(CNC(=S)NC2CC2)cc1 | 104.0 | 102.0 | 0.7 | 2.0 | -0.9
COc1ccc(N2C(=O)[C@@H]3[C@H](C2=O)[C@H]2c4ccccc4C=CN2[C@@H]3C(C)=O)cc1 | 96.0 | 92.0 | . | -1.0 | .
O=C(O)COc1ccc(/C=N/NC(=O)c2ccc(-c3csc(Nc4ccc(Cl)cc4)n3)cc2)cc1 | 73.0 | 60.0*[inhibitor] | . | -7.0 | .
O=C(Nc1ncccc1O)C1CCN(S(=O)(=O)c2ccc3ccccc3c2)CC1 | . | . | -2.0 | . | -5.2
O=C(Nc1ccc2c(c1)OCO2)[C@@H]1[C@@H]2C(=O)N(C3CCCCC3)C(=O)[C@@H]2C2c3ccccc3C=CN21 (stereo not given in full) | 100.0 | 100.0 | 42.5* | 7.0 | -4.7
COc1ccc2nc(NC(=O)CSc3n[nH]c(N)n3)sc2c1 | . | . | 12.0 | . | -4.2
CC(SC1=NCCN1S(=O)(=O)c1ccccc1)c1ccccc1 (stereo not given) | 107.0 | 103.0 | 5.7 | 9.0 | -8.9
CC(=O)N1CCc2c(sc(NC(=O)c3cccc(N4C(=O)CCC4=O)c3)c2C(N)=O)C1 | 101.0 | 104.0 | 57.0* | 8.0 | -12.6
SMILES | MEKK2 WT-MEK5 | MEKK3 PB1 HTS | Apaf-1 inh | MEKK2 mut-MEK5 | UBC13 polyUb
CCN(CC)CCN(C(=O)c1ccc(S(=O)(=O)N(CC)c2ccccc2)cc1)c1nc2c(OC)ccc(OC)c2s1 | 157.0* | 106.0 | -7.2 | 28.0* | 19.1
COc1cc(OC)cc(C(=O)Nc2nc(-c3ccccc3)c(-c3ccccc3)o2)c1 | 108.0 | 154.0* | 4.7 | 2.0 | -15.9
CNC[C@H]1Oc2ccc(NC(=O)Nc3ccc(OC)cc3)cc2C(=O)N([C@@H](C)CO)C[C@H]1C | . | . | 44.7* | . | 48.2*
O=C(CNc1cc(S(=O)(=O)N2CCCC2)ccc1OCC(F)(F)F)Nc1cc(Cl)cc(Cl)c1 | 108.0 | 104.0 | -10.7 | 3.0 | -6.3
CCOc1ccc(NCc2cccn2-c2nnc(N3CCC(C(=O)NCCCN4CCCCC4CC)CC3)s2)cc1 (stereo not given) | 133.0 | 104.0 | 25.1 | 24.0* | 21.9
CCCNC(=O)C(Cc1ccccc1)NC(=O)c1ccc(-c2ccccc2)cc1 (stereo not given) | . | . | 5.0 | . | 1.2
COC(=O)c1cccc(-c2ccc(C(c3c(C)[nH][nH]c3=O)c3c(C)[nH][nH]c3=O)o2)c1 | 90.0 | 89.0 | 80.6* | -2.0 | -53.0
CCN(CC)CCOc1ccc2c(c1)C(=NO)c1cc(OCCN(CC)CC)ccc1-2 | 117.0 | 100.0 | -7.5 | 3.0 | 10.3
CC(=O)c1ccc(NC(=O)CSc2nnc(Cn3cnc4ccccc43)o2)cc1 | 104.0 | 104.0 | -3.3 | -1.0 | 8.3
